From ChEMBL document CHEMBL3259759, “Discovery of novel bacterial elongation condensing enzyme inhibitors by virtual screening” (Bioorg Med Chem Lett, 2014)

Experiments:
Escherichia coli = assay: Inhibition of Escherichia coli FabB at 200 uM by radiochemical assay
How it was run: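 Radiochemical condensing-enzyme assay with FabB, run per an earlier method except that lauryl-ACP replaced myristoyl-ACP. The lauryl-ACP was made with Vibrio harveyi acyl-ACP synthetase. Compounds were tested at a single final concentration of 200 μM, and inhibition is given as percent.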

[1] = Inhibition of Escherichia coli FabB by radiochemical assay
How it was run: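 Radiochemical condensing-enzyme assay with E. coli FabB, run as described earlier except that myristoyl-ACP was replaced by lauryl-ACP. The lauryl-ACP was made with Vibrio harveyi acyl-ACP synthetase. Compounds were first screened at a single final concentration of 200 μM, and selected compounds then went to dose-response testing to derive IC50.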

[2] = Inhibition of Staphylococcus aureus FabF by radiochemical assay

Compound Cc1ccc2oc(=O)n(CN(CC3CCOC3)C3CC3)c2c1 (racemic) has an inhibition (Escherichia coli) of 40.1%.

O=c1oc2cc(Cl)ccc2n1CN1CCCCC1c1ccccc1 (racemic) gave an inhibition (Escherichia coli) of 38%.

O=c1oc2ccc(Cl)cc2n1CN1CCC1c1ccccc1 (racemic) gave an inhibition (Escherichia coli) of 31.9%.

In the case of CN(CCN1CCCC1)Cn1c(=O)oc2cc(Cl)ccc21, the inhibition (Escherichia coli) is reported as 26.4%.

For O=c1oc2ccc(Cl)cc2n1CN1CCCC1c1cccc(Br)c1 (racemic), the inhibition (Escherichia coli) was 55.4% and the IC50 [1] was 260 µM.

Work on COc1cccc(CN(Cn2c(=O)oc3cc(Cl)ccc32)C2CC2)c1 yielded an inhibition (Escherichia coli) of 28.3%.

With N#Cc1ccc2oc(=O)n(CN3CCCC3c3cccc(Br)c3)c2c1 (racemic) the inhibition (Escherichia coli) was 42.1% and the IC50 [1] was 253 µM.

For CN(Cc1cccc(O)c1)Cn1c(=O)oc2ccc(Cl)cc21, the inhibition (Escherichia coli) was 41.4%.

Compound O=c1oc2ccc(Cl)cc2n1CN(CC1CCOC1)C1CC1 (racemic) has an inhibition (Escherichia coli) of 36.7% and an IC50 [1] of 350 µM.

In the case of O=c1sc2ccc(Cl)cc2n1CN1CCCC1c1cccc(Br)c1 (racemic), the inhibition (Escherichia coli) is reported as 36.1% and the IC50 [1] is reported as 303 µM.

O=c1oc2ccccc2n1CN(Cc1ccsc1)C1CC1 gave an inhibition (Escherichia coli) of 37.8%.

In the case of CN(CC1CCCC1)Cn1c(=O)oc2ccc(Cl)cc21, the inhibition (Escherichia coli) is reported as 17.7%.

With CN1CCC(CN(C)Cn2c(=O)oc3cc(Cl)ccc32)C1 (racemic) the inhibition (Escherichia coli) was 23.8%.

Work on O=c1oc2cc(Cl)ccc2n1CN1CCCC2(CCOCC2)C1 yielded an inhibition (Escherichia coli) of 38.8%.

In the case of CN(CC1CCOCC1)Cn1c(=O)oc2cc(Cl)ccc21, the inhibition (Escherichia coli) is reported as 31.7%.

Work on CN(Cc1ccccc1)Cn1c(=O)oc2ccccc21 yielded an inhibition (Escherichia coli) of 33.5%, an IC50 [1] of 235 µM and an IC50 [2] of 387 µM.

O=c1oc2cc(Cl)ccc2n1CN(Cc1cccnc1)C1CC1 gave an inhibition (Escherichia coli) of 23.6%.

Work on O=c1oc2cc(Br)ccc2n1CN1CCC2(CC1)OCCO2 yielded an inhibition (Escherichia coli) of 32.7% and an IC50 [1] of 600 µM.

In the case of O=c1oc2ccccc2n1CN(Cc1ccc(F)cc1)C1CC1, the inhibition (Escherichia coli) is reported as 5%.

Work on CN(Cc1ccsc1)Cn1c(=O)oc2ccccc21 yielded an inhibition (Escherichia coli) of 30%.

With O=c1oc2cc(Cl)ccc2n1CN(Cc1ccccn1)C1CC1 the inhibition (Escherichia coli) was 30%.

Compound O=c1oc2cc(Cl)ccc2n1CN(CC1CCOC1)C1CC1 (racemic) has an inhibition (Escherichia coli) of 24.1% and an IC50 [1] of 800 µM.

CC(CN(C)Cn1c(=O)oc2cc(Cl)ccc21)N1CCOCC1 (racemic) showed an inhibition (Escherichia coli) of 24.3%.

Work on COc1cccc(C2CCCN2Cn2c(=O)oc3ccc(Cl)cc32)c1 (racemic) yielded an inhibition (Escherichia coli) of 37.1% and an IC50 [1] of 305 µM.

Compound O=c1oc2ccc(Cl)cc2n1CN1CCCCC1c1ccccc1 (racemic) has an inhibition (Escherichia coli) of 30.4% and an IC50 [1] of 415 µM.

COc1cccc(C2CCCN2Cn2c(=O)oc3cc(Cl)ccc32)c1 (racemic) gave an inhibition (Escherichia coli) of 36.4%.

With O=c1oc2cc(Cl)ccc2n1CN(Cc1ccc(F)cc1)C1CC1 the inhibition (Escherichia coli) was 32.1%.

Compound O=c1oc2ccccc2n1CN1CCCC1 has an inhibition (Escherichia coli) of 24%.

With O=c1oc2cc(Br)ccc2n1CN(CC1CCCC1)C1CC1 the inhibition (Escherichia coli) was 17.7%.

Work on O=c1oc2ccc(Cl)cc2n1CN1CCCC2(CCOCC2)C1 yielded an inhibition (Escherichia coli) of 37.7% and an IC50 [1] of 335 µM.
